pIC50, pKd: −log10 of the molar value. Active and inactive are the calls of the source. The calls are words filed in the database; no cut-off is given here.
Key:
[1] = test system: Tyrosine-protein kinase ABL1 (Homo sapiens), P00519 [T315I]; test: Inhibition of phosphorylated ABL1 T315I mutant (unknown origin) assessed as remaining activity at 1 uM by Kinome scan method relative to control
[2] = target: Mitogen-activated protein kinase kinase kinase kinase 3 (Homo sapiens) (UniProt Q8IVH8); test: Inhibition of MAP4K3 (unknown origin) assessed as remaining activity at 1 uM by Kinome scan method relative to control
[3] = target: Microtubule-associated serine/threonine-protein kinase 1 (Homo sapiens) (UniProt Q9Y2H9); test: Inhibition of MAST1 (unknown origin) assessed as remaining activity at 1 uM by Kinome scan method relative to control
[4] = target: Mitogen-activated protein kinase kinase kinase 3 (Homo sapiens, UniProt Q99759); test: Binding affinity to MAP3K3 (unknown origin) assessed as dissociation constant
[5] = test system: Tyrosine-protein kinase ABL1 (Homo sapiens), P00519 [Q252H]; test: Inhibition of ABL1 Q252H mutant (unknown origin) assessed as remaining activity at 1 uM by Kinome scan method relative to control
Method in brief: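 Active-site-dependent competition-binding (KINOMEscan) panel of 468 kinases, test compound at 1 μM (from a 10 mM DMSO stock). Read-out is ctrl% = (test signal − positive control signal)/(negative control signal − positive control signal) × 100. DMSO is the negative control (100%) and a control compound is the positive control (0%). Lower ctrl% means tighter binding.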

[6] = test system: Mast/stem cell growth factor receptor Kit (Homo sapiens), P10721 [L576P]; test: Inhibition of KIT L576P mutant (unknown origin) assessed as remaining activity at 1 uM by Kinome scan method relative to control
[7] = target: Ephrin type-A receptor 1 (Homo sapiens) (UniProt P21709); test: Inhibition of EPHA1 (unknown origin) assessed as remaining activity at 1 uM by Kinome scan method relative to control
[8] = target: Serine/threonine-protein kinase 10 (Homo sapiens) (UniProt O94804); test: Inhibition of LOK (unknown origin) assessed as remaining activity at 1 uM by Kinome scan method relative to control
[9] = target: Non-receptor tyrosine-protein kinase TNK1 (Homo sapiens) (UniProt Q13470); test: Inhibition of TNK1 (unknown origin) assessed as remaining activity at 1 uM by Kinome scan method relative to control
[10] = target: Hepatocyte growth factor receptor (Homo sapiens) (UniProt P08581); test: Inhibition of MET (unknown origin) assessed as remaining activity at 1 uM by Kinome scan method relative to control
[11] = target: T1, Serine/threonine-protein kinase 3 (Homo sapiens, UniProt Q13188); test: Inhibition of Flag-tagged full-length MST2 (unknown origin) transfected in HEK293T cells assessed as MOB1a phosphorylation level incubated for 3 hrs by immunoblot analysis
T1 sequence (Q13188 whole entry): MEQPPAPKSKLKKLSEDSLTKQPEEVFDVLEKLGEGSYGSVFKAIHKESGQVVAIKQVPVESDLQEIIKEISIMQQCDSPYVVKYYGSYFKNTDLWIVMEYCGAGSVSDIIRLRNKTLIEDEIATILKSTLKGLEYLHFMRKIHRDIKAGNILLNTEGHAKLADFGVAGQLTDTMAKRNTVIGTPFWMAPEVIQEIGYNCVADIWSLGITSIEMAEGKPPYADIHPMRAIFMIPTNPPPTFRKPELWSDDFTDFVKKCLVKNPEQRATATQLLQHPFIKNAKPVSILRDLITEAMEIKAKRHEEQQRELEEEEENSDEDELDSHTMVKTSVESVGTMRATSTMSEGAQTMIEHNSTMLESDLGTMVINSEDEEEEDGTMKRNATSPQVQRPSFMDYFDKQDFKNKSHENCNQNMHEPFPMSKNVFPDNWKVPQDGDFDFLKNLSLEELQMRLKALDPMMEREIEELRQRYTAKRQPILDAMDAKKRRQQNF

[12] = Toxicity in DSS-induced mouse assessed as body weight loss at 1 mg/kg, ip administrated daily for over 1 to 21 days; type: organism-based; conditions: in vivo, time 1-21 day
Method in brief: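 Colitis was induced with oral DSS on days 1–7, with vehicle or 1 mg/kg i.p. daily, n = 12 per group. Body weight was recorded over days 1–21 as a percentage of day 1; means ± SD, Student's t test per time point.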

[13] = test system: Phosphatidylinositol 4,5-bisphosphate 3-kinase catalytic subunit alpha isoform (Homo sapiens), P42336 [E545K]; test: Inhibition of PIK3CA E545K mutant (unknown origin) assessed as remaining activity at 1 uM by Kinome scan method relative to control
Mus musculus = test: Protection against APAP induced liver injury in mouse assessed as decrease in ALT level at 1 mg/kg, ip administered at 1.5 hrs; type: functional, organism-based; conditions: Serum
[14] = target: Mitogen-activated protein kinase kinase kinase 15 (Homo sapiens) (UniProt Q6ZN16); test: Inhibition of MAP3K15 (unknown origin) assessed as remaining activity at 1 uM by Kinome scan method relative to control
[15] = test system: Hepatocyte growth factor receptor (Homo sapiens), P08581 [M1250T]; test: Inhibition of MET M1250T mutant (unknown origin) assessed as remaining activity at 1 uM by Kinome scan method relative to control
[16] = target: Serine/threonine-protein kinase 17A (Homo sapiens) (UniProt Q9UEE5); test: Inhibition of DRAK1 (unknown origin) assessed as remaining activity at 1 uM by Kinome scan method relative to control
[17] = Acute toxicity in mouse assessed as increase in BrdU-positive cells at 1 mg/kg,ip administrated once a daily for 3 weeks by H and E staining based immunohistochemical analysis relative to control; type: organism-based, Liver; conditions: in vivo, 504 h
Method in brief: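 Postnatal mice dosed from 10 days of age with vehicle or 1 mg/kg once per day for 21 days (3 weeks). Vehicle is 0.1% citric acid aqueous solution containing 20% Kolliphor HS 15. Liver sections stained with H&E and by IHC for CK19 and BrdU, with positive cells quantified (n = 3). Liver/body weight ratio recorded (n = 4). Values are means ± SD versus vehicle, Student's t test.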

[18] = test system: Proto-oncogene tyrosine-protein kinase receptor Ret (Homo sapiens), P07949 [M918T]; test: Inhibition of RET M918T (unknown origin) assessed as remaining activity at 1 uM by Kinome scan method relative to control
HepG2 = test: Induction of apoptosis in human HepG2 cells assessed as late apoptosis cells at 3 uM by annexinV staining (Rvb =0.84 %); type: functional
[19] = target: Phosphatidylinositol 4-phosphate 5-kinase type-1 gamma (Homo sapiens, UniProt O60331); test: Inhibition of PIP5K1C (unknown origin) assessed as remaining activity at 1 uM by Kinome scan method relative to control
[20] = target: Homeodomain-interacting protein kinase 2 (Homo sapiens) (UniProt Q9H2X6); test: Inhibition of HIPK2 (unknown origin) assessed as remaining activity at 1 uM by Kinome scan method relative to control
[21] = target: Proto-oncogene tyrosine-protein kinase ROS (Homo sapiens) (UniProt P08922); test: Inhibition of ROS1 (unknown origin) assessed as remaining activity at 1 uM by Kinome scan method relative to control
Proto-oncogene tyrosine-protein kinase ROS (Homo sapiens), sequence (P08922 whole entry): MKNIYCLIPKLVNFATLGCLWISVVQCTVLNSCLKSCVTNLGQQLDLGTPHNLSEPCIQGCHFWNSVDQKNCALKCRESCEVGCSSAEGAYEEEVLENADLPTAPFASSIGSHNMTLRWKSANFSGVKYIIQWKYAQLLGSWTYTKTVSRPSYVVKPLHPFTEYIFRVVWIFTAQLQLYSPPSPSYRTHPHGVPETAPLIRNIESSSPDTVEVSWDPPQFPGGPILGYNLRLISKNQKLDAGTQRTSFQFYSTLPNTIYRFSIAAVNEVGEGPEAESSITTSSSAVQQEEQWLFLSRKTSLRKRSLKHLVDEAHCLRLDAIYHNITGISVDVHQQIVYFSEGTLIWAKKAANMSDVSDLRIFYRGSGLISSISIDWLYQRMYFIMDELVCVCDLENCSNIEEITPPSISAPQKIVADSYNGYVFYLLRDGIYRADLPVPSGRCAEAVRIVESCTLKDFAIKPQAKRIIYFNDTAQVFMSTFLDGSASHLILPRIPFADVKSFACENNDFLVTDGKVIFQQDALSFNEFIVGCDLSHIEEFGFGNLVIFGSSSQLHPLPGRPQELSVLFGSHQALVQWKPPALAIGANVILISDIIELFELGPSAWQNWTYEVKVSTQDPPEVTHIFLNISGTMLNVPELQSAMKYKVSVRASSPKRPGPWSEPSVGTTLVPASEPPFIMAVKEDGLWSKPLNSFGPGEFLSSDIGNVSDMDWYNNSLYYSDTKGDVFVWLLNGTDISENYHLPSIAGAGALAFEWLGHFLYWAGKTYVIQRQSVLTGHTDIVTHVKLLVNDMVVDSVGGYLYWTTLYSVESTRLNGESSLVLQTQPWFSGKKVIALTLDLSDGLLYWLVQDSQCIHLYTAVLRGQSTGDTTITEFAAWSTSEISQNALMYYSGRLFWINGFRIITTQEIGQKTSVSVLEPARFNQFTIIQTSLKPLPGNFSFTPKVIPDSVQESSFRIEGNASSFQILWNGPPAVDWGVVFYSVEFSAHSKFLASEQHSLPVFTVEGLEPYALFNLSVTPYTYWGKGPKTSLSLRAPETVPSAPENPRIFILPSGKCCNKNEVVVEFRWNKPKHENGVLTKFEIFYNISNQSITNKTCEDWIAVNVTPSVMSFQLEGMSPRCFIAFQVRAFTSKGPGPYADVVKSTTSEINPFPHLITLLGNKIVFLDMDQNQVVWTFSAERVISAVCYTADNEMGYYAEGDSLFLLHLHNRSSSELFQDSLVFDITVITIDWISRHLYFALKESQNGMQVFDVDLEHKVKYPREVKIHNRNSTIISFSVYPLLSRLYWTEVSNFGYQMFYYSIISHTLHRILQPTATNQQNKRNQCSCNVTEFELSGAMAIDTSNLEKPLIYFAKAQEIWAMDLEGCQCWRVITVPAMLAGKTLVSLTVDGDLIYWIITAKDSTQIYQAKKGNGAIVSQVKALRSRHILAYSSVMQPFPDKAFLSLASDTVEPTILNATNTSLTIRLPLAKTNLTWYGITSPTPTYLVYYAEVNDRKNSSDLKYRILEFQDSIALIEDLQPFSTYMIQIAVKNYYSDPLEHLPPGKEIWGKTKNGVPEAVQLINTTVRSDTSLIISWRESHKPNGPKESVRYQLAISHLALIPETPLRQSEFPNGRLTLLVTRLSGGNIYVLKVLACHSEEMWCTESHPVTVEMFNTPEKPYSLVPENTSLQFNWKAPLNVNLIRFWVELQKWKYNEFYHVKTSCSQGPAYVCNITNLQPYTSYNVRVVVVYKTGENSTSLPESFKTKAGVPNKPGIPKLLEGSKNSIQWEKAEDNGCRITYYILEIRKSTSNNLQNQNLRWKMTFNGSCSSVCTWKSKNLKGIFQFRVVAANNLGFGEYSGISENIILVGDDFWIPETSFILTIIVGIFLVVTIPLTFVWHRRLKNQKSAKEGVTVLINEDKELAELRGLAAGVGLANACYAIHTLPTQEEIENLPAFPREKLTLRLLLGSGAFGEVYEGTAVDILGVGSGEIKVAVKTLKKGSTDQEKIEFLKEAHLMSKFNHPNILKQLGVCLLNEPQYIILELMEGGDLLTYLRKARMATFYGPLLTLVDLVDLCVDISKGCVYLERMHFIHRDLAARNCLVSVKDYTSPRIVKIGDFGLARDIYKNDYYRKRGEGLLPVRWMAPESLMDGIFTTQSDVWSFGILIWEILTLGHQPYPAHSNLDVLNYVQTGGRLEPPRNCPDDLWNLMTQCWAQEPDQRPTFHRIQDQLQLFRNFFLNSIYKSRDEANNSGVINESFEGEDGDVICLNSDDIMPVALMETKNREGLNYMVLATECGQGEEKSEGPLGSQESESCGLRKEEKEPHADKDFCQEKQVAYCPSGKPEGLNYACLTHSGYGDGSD

Homeodomain-interacting protein kinase 2 (Homo sapiens), sequence (Q9H2X6 whole entry, looked up): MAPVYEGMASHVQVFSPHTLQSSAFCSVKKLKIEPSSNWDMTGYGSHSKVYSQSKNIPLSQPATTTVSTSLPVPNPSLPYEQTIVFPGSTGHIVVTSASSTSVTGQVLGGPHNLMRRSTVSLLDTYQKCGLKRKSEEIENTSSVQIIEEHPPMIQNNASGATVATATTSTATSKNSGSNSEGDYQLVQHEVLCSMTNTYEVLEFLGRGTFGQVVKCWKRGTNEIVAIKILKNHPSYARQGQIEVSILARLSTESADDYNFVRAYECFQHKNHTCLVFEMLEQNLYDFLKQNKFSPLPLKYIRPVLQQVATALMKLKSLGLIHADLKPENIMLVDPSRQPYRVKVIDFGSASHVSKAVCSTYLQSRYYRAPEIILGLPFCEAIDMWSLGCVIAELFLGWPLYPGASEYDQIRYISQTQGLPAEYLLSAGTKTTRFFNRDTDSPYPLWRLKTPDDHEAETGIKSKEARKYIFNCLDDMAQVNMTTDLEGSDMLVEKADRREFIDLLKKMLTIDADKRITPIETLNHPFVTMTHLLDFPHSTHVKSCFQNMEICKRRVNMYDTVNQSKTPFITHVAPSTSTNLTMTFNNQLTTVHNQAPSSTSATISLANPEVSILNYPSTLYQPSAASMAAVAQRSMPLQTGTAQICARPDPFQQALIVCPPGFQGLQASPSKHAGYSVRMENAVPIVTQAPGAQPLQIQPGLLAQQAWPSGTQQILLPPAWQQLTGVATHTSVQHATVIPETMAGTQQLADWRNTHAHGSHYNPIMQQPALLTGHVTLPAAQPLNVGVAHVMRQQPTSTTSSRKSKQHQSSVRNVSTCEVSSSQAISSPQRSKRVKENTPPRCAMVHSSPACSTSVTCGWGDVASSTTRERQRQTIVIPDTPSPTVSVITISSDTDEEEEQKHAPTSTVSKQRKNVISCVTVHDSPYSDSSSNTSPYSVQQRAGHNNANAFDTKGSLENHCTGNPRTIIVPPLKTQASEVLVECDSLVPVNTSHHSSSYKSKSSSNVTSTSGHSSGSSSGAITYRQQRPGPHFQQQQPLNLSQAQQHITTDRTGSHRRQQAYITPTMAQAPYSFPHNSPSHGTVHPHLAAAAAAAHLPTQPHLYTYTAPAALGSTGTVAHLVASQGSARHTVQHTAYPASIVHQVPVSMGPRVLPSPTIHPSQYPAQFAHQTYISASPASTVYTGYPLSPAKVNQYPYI
Proto-oncogene tyrosine-protein kinase receptor Ret (Homo sapiens), P07949 [M918T], sequence (P07949 whole entry M918T): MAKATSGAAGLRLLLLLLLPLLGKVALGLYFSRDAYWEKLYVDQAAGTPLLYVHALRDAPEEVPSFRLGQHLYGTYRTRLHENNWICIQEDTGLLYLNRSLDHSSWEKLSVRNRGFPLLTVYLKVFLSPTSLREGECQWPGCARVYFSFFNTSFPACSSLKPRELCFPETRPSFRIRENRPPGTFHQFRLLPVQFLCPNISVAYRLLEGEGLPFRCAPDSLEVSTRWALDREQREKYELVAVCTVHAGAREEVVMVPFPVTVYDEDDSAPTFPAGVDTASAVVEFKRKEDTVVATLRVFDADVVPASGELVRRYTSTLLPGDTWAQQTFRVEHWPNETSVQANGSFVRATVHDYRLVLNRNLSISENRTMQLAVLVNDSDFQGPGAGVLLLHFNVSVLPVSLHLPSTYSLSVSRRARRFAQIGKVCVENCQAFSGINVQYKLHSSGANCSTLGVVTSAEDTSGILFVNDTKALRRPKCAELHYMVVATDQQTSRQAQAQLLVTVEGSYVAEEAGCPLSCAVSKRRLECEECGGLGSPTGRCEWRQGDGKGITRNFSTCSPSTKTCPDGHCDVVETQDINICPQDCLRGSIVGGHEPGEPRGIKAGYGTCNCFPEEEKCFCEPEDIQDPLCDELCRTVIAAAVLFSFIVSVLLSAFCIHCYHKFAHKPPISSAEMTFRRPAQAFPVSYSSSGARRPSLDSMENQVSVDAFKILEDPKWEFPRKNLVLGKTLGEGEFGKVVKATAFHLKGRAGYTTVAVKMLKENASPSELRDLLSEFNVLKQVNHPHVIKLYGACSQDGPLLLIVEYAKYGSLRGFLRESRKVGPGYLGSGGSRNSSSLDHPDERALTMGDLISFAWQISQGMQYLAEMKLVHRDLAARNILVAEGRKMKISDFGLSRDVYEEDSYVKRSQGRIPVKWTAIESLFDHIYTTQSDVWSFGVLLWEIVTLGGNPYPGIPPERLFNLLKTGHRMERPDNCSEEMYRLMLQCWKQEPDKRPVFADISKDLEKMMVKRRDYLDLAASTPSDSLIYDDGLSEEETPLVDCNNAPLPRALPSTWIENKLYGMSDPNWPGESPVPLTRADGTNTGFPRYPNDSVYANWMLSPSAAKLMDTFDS
Serine/threonine-protein kinase 17A (Homo sapiens), sequence (Q9UEE5 whole entry): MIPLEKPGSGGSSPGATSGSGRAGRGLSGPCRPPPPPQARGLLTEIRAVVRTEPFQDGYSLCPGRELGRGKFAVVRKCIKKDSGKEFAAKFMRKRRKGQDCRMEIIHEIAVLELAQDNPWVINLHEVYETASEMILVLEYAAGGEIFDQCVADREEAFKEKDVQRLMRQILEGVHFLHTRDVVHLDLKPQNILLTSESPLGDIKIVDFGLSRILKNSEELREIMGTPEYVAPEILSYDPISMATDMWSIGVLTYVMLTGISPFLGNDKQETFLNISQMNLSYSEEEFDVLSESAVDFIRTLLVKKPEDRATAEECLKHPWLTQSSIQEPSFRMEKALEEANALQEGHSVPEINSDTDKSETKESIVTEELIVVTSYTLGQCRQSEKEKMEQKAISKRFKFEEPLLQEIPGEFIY

## CN1C(=O)c2sccc2N(C)c2nc(Nc3ccc(S(N)(=O)=O)cc3)ncc21
[1]
  Activity: 1.6%
[2]
  Activity: 100%
[3]
  Activity: 80%
[4]
  pKd: 7.57
[5]
  Activity: 15%
[6]
  Activity: 75%
[7]
  Activity: 92%
[8]
  Activity: 100%
[9]
  Activity: 69%
[10]
  Activity: 100%
[11]
  pIC50: 7.42
[12]
  Activity: Toxic
[13]
  Activity: 49%
Mus musculus
  Activity: Active
[14]
  Activity: 67%
[15]
  Activity: 81%
[16]
  Activity: 100%
[17]
  Activity: 15%
[18]
  Activity: 78%
HepG2
  Activity: 0.96%
[19]
  Activity: 10%
[20]
  Activity: 96%
[21]
  Activity: 100%

Reference: ChEMBL document CHEMBL5705905, “Pharmacological targeting of kinases MST1 and MST2 augments tissue repair and regeneration” (Sci Transl Med, 2016)
